Assay results from publication PMC8603004 (EFSA Journal, 2021).

Experiments:
[1] = Incubation of 14C‐3‐NOP in liver fractions; type: in vitro ADME; details: Beagle, dog, liver S9
Outline: (§1)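 14C-labelled test compound was incubated with or without NAD+ in liver S9, cytosol and microsomes from Sprague–Dawley rat, Wistar Han rat, Beagle dog and human. Aliquots were taken at several time points and the proteins precipitated. Supernatants were analysed by liquid scintillation counting and radio-HPLC, and half-life was derived from the time course.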

[2] = Incubation of 14C‐3‐NOP in liver fractions; type: in vitro ADME, humans; details: human, liver S9 and liver cytosol
Outline: as §1

[3] = First in vivo toxicokinetic study; parameters: species or system male Wistar rats
Outline: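 Male Wistar rats received a single oral dose of 500 mg/kg bw 14C-labelled test compound under OECD TG 417 and were killed 48 h post-dose. Total radioactivity was measured in plasma, excreta and selected organs and tissues. Tissue levels were expressed as μg test-compound-eq/g and recovery as % of applied dose.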

[4] = Second in vivo toxicokinetic study, metabolic profile in gut and plasma; parameters: species or system male Wistar rats
Outline: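 Single oral dose of 500 mg/kg bw 14C-labelled test compound to male Wistar rats. One animal per time point was killed at 1, 2 and 3 h post-dose and blood was collected. Stomach, small intestine, caecum and colon contents were removed for total radioactivity. Metabolites were characterised by NMR and/or LC/MS.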

ADME in a lactating goat = type: in vivo
[5] = Second goat experiment, pre‐dosed 5 days; type: in vivo, lactating goat
[6] = ADME in four lactating cows; type: in vivo
[7] = system: Chinese hamster V79 cells; experiment: In vitro micronucleus assay; type: cell-based
Outline: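 OECD TG 487 study, non-GLP, in Chinese hamster V79 cells. Concentrations were set from a dose-range finding test. Without S9-mix, cells had continuous 24 h treatment up to 1,243 μg/mL. With S9-mix, cells had short 4 h treatment plus 20 h recovery up to 310 μg/mL. Micronuclei were scored against the historical vehicle control range.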

[8] = system: Syrian hamster embryo cells; experiment: Cell transformation assay; type: cell-based; details: 500 to 2,500 μg/mL, 7 days
Outline: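 GLP in vitro transformation assay in Syrian hamster embryo cells, following the OECD draft proposal (2012). The test compound was given as a continuous 7-day treatment at six concentrations from 500 to 2,500 μg/mL, chosen from a dose-range finding test. The frequency of morphologically transformed colonies was scored against positive and vehicle controls.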

[9] = system: bone marrow cells of NMRI BR mice; experiment: In vivo micronucleus test, intraperitoneal
Outline: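 A preliminary intraperitoneal toxicity study in NMRI BR mice set the top dose for the OECD TG 474 bone marrow micronucleus test. In the main test, mice were dosed ip at 250, 500 and 1,000 mg/kg bw and sampled at 24 h; top-dose and control groups were also sampled at 48 h. 2,000 PCEs were scored per animal.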

[10] = system: bone marrow cells of Wistar WI (Han) rats; experiment: In vivo micronucleus test, oral gavage
Beagle dogs = experiment: 90‐day oral gavage study; type: in vivo
[11] = system: Holstein Friesian dairy cows; experiment: Dose‐range finding study in dairy cows; type: in vivo; details: group 10× (16 g 3‐NOP/day, 800 mg/kg complete feed) compared to the control
[12] = Octanol–water partition coefficient; type: physicochemical
[13] = system: human lymphoblastoid TK6 cells; experiment: In vitro micronucleus assay; details: with and without S9, up to 1,220 μg/mL
Incubation of = details: for 3‐NOP concentration remaining at t = 24 h: 38°C
[14] = 3.28 mg/kg bw per day, two days labelled

## O=[N+]([O-])OCCCO [3‐NOP, propan‐1,3‐diol‐mononitrate]
[1]
  half-life: 66 min
[2]
  half-life: ~42 min
[3]; 48 h
  Mean overall recovery of the radioactivity applied: 28%
  Radioactivity recovered from tissues, organs and carcass: 5.5 % of the dose
  Radioactivity remaining in gastrointestinal content: 0.2 % of the dose
[3]; 48 h after 500 mg/kg bw
  Radioactivity concentration in adrenal glands: 113.9 μg 3‐NOP‐eq/g
  Radioactivity concentration in brain: 31.2 μg NOP‐eq/g
  Radioactivity concentration in fat: 23.5 μg NOP‐eq/g
  Radioactivity concentration in kidney: 71.6 μg 3‐NOP‐eq/g
  Radioactivity concentration in liver: 139.6 μg 3‐NOP‐eq/g
  Radioactivity concentration in muscle: 27.1 μg NOP‐eq/g
[3]; at 48 h
  Radioactivity recovered in total excreta: 20 % of the dose
[3]; first 24 h
  Radioactivity recovered in urine: 17.6 % of the dose
[3]; interval 24‐48 h
  Radioactivity recovered in urine: 0.3 % of the dose
[3]; single oral 500 mg/kg bw
  Cmax radioactivity in plasma: about 600 μg 3‐NOP‐eq/g
  Radioactivity in plasma after 48 h: 27 μg 3‐NOP‐eq/g
  Time of Cmax radioactivity in plasma: 1 h
[3]; within 48 h
  Radioactivity excreted in faeces: 2.3 % of the dose
[4]; 1 and 3 h after 500 mg/kg bw
  Intact compound, share of radioactivity in small intestine content: < 4%
  Intact compound, share of radioactivity in stomach content: more than 80%
[4]; 1 h post‐dose
  Radioactivity in plasma: 713 μg 3‐NOP‐eq/g
[4]; 2 h post‐dose
  Radioactivity in plasma: 522 μg 3‐NOP‐eq/g
[4]; 3 h post‐dose
  Radioactivity in plasma: 156 μg 3‐NOP‐eq/g
[4]; after 1 h
  Overall radioactivity recovered: 88 % of the dose
[4]; after 2 h
  Overall radioactivity recovered: 78 % of the dose
[4]; after 3 h
  Overall radioactivity recovered: 58 % of the dose
[4]; urine 0 to 2 h of one animal
  Radioactivity in urine: 13.7 % of the applied dose
ADME in a lactating goat; 0–8 h after the sixth day of administration
  Milk radioactivity in the aqueous phase of milk: 75.2%
ADME in a lactating goat; 4.34 mg/kg bw per day, 7 days
  Radioactivity excreted via faeces: 1.9 % of total radioactivity appli
  Radioactivity excreted via milk: 6.42 % of total radioactivity appli
  Radioactivity excreted via urine: 3.5 % of total radioactivity appli
  Radioactivity in the intestinal tract content: 1.14 % of total radioactivity appli
  Radioactivity remaining in the total edible tissues: 4.98 % of total radioactivity appli
  Total radioactivity excreted: 11.85%
  Total recovery at sacrifice: 17.97%
ADME in a lactating goat; 8–24 h after the sixth day of administration
  Milk radioactivity in the aqueous phase of milk: 59.0%
ADME in a lactating goat; 24 h after the first administration
  Radioactive residues in plasma: 0.61 mg 3‐NOP‐eq/kg
ADME in a lactating goat; at sacrifice
  Radioactive residues in plasma: 3.72 mg 3‐NOP‐equivalents/kg
ADME in a lactating goat; milk collected 0–8 h post‐dose
  Nitrate esters in milk, not detectable (LOD): < 0.82 mg 3‐NOP‐equivalent/kg
ADME in a lactating goat; milk collected 8–24 h post‐dose
  Nitrate esters in milk, not detectable (LOD): < 0.43 mg 3‐NOP‐equivalent/kg
ADME in a lactating goat; plasma collected at sacrifice
  Plasma radioactivity non‐extractable in the protein precipitate: Eighty‐five
[5]; [14]
  Radioactivity excreted via faeces: 0.71 % of radioactivity totally app
  Radioactivity excreted via milk: 4.48 % of radioactivity totally app
  Radioactivity excreted via urine: 1.97 % of radioactivity totally app
  Radioactivity in the intestinal tract content: 14.87 % of radioactivity totally app
  Radioactivity remaining in the total edible tissues: 8.99 % of radioactivity totally app
  Total radioactivity excreted: 7.18%
  Total recovery at sacrifice: 31.04%
[5]; 0.5 h after the first administration
  Radioactive residues in plasma: 2.31 mg 3‐NOP‐equivalents/kg
[5]; 0.5 h post‐dose
  Plasma radioactivity associated with the plasma protein fraction: 4.4%
  Radioactivity in the aqueous phase of plasma: 95.6%
[5]; 24 h post‐dose
  Plasma radioactivity associated with the plasma protein fraction: 89.4%
  Radioactivity in the aqueous phase of plasma: 10.6%
[5]; LOD ≤ 0.07
  Nitrate esters in the aqueous phase of plasma, not detectable (LOD): < 0.07 mg/kg
[5]; LOD ≤ 0.21
  Nitrate esters in the aqueous milk fraction, not detectable (LOD): < 0.21 mg/kg
[5]; at sacrifice
  Radioactive residues in plasma: 1.6 mg 3‐NOP‐equivalents/kg
[6]; 1.8 g/animal per day, 7 days
  Radioactivity excreted via faeces, mean: 2.7 % of radioactivity totally app
  Radioactivity excreted via milk, mean: 16.82 % of radioactivity totally app
  Radioactivity excreted via urine, mean: 4 % of radioactivity totally app
  Radioactivity remaining in the total tissues: 6.2 % of radioactivity totally app
  Total radioactivity excreted: 23.5%
  Total recovery at sacrifice: approximately 30%
[6]; dairy cows
  3‐NOP and NOPA in total excreta, worst‐case scenario: ≤ 0.2%
[6]; in vivo
  Residue in milk, not found above the LOQ: < 8 μg 3‐NOP‐equivalents/kg
  Residue in tissues, not found above the LOQ: < 21 μg 3‐NOP‐equivalents/kg
[6]; urine of one animal (day 2–day 6)
  Amount in urine: 0.1 % of the dose
[7]; absence of metabolic activation, up to 1,243 μg/mL, 24 h
  Micronucleus frequency: no increase in micronucleus frequency
[7]; presence of metabolic activation, up to 310 μg/mL, 4 + 20 h
  Micronucleus frequency: statistically significant increase in micronuclei
[8]
  Morphologically transformed colonies: No significant increase in the frequency of morphologically transformed colonies
[9]; 250, 500 and 1,000 mg/kg bw intraperitoneally
  Frequency of micronuclei: comparable between treated and negative control groups
[9]; preliminary toxicity study, intraperitoneal
  Dose showing mortality: 2,000 mg/kg bw
[10]; 375, 750 and 1,500 mg/kg bw by gavage
  In vivo MN test result: Equivocal results
[10]; dose‐range finding test, gavage
  Dose showing severe symptoms and mortality: 2,000 mg/kg bw
Beagle dogs; females, severe clinical signs in one female
  NOAEL: 100 mg 3‐NOP/kg bw per day
Beagle dogs; males
  NOAEL: 300 mg 3‐NOP/kg bw per day
[11]
  Feed intake: significantly (p < 0.05) reduced
Skin corrosion study
  Skin corrosion potential: not corrosive to skin
[12]
  log KOW: 0.399
[13]
  Micronuclei, overall result: weak increase in micronuclei
Incubation of; 2.2 mg/L
  Radioactivity in the non‐dissolved fractions: ≤ 5.5%
Incubation of; 2.2 mg/L, anaerobic
  3‐NOP concentration remaining at t = 24 h: 0%
Incubation of; 23 mg/L
  Radioactivity in the non‐dissolved fractions: 7%
Incubation of; 23 mg/L, anaerobic
  3‐NOP concentration remaining at t = 24 h: < 0.1%
Incubation of; 23 or 2.2 mg/L, up to 24 h at 38°C, anaerobic, pH about 6.2
  Radioactivity in the trapped gas phases: ≤ 0.1 % of the total radioactivity
Incubation of; after 6 h
  3‐NOP concentration remaining: 54%
Incubation of; after 12 h
  3‐NOP concentration remaining: 6%
Incubation of; control samples (no or only minor)
  Abiotic degradation of 3‐NOP to propane‐1,3‐diol: 9.8%
